An excerpt weighted towards active compounds, which were near 2.3% of everything screened.
PAFAH2 inh: PAFAH2 enzyme inhibitors, primary screen, biochemical, fluorescence polarization, human. Platelet-activating factor acetylhydrolase 2, cytoplasmic (Homo sapiens), Q99487. recombinant PAFAH2, FP-rhodamine activity probe. inhibition, % at 3.39 µM. actives 0.99% (n = 340,000). AID 492956, 2010;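 active = inhibition above the mean over all tested compounds plus 3 SD, cut at about 30% in these data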;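 note: inhibitors block probe labeling of enzyme so polarization drops; 0% = enzyme with DMSO and 100% = wells lacking PAFAH2 protein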
PAFAH1B3 FP inh: PAFAH1B3 enzyme inhibitors, primary screen, biochemical, fluorescence polarization, human. recombinant PAFAH1B3, FP-rhodamine probe. inhibition, % at 3.39 µM. actives 0.28% (n = 340,000);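 active = inhibition above the screen-wide average of all tested compounds plus 3 SD, cut at about 25% in these data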;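 note: 0% = enzyme with DMSO only and 100% = wells lacking PAFAH1B3 protein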
Target sequence (Q15102 whole entry, looked up): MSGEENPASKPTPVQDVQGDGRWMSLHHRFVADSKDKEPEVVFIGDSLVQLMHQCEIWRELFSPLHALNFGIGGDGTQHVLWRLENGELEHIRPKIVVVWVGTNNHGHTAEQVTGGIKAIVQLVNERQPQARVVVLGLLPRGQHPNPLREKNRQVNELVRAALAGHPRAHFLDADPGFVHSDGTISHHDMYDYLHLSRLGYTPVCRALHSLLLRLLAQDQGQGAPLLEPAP
PAFAH1B2 inh: PAFAH1B2 enzyme inhibitors, primary screen, biochemical, fluorescence polarization, human; Platelet-activating factor acetylhydrolase IB subunit alpha2 (Homo sapiens), P68402; recombinant PAFAH1B2, FP-rhodamine activity probe; inhibition, % at 3.39 µM; actives 1.2% (n = 340,000);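 active = inhibition above the mean of all tested compounds plus 3 SD, cut at about 24% in these data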;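 note: 0% = enzyme with DMSO and 100% = wells lacking PAFAH1B2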
TDP2 absorb: human TDP2 enzyme inhibitors, primary screen, biochemical, epi absorbance, recombinant enzyme. Tyrosyl-DNA phosphodiesterase 2 (Homo sapiens), O95551. T5PNP hydrolysis, p-nitrophenol absorbance 415 nm. inhibition, % at 12.8 µM. actives 0.34% (n = 370,000). AID 720702, 2013;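 active = inhibition above the mean of all tested compounds plus 3 SD, set per campaign, cut at about 25% in these data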;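 note: 0% = DMSO with enzyme and 100% = buffer with substrate but no TDP2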
Target sequence (O95551 whole entry, looked up): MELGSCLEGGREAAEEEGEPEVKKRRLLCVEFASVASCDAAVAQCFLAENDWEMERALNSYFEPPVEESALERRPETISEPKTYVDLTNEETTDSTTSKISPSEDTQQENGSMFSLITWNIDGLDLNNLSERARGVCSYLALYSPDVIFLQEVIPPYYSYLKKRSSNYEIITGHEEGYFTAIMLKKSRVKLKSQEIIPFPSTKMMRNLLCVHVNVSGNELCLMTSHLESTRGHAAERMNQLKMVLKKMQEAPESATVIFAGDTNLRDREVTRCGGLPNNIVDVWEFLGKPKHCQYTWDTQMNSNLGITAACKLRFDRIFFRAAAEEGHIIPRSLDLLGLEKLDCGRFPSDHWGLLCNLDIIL
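Assay system: Recombinant human TDP2 | Quantity: 120 nM TDP2 per well | Incubation: 2 h at 37 °C | Signal: Epi absorbance | Evaluation: Percent inhibition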
Apaf1 inhib: inhibitors of human Apaf-1 apoptosome, primary screen, biochemical, DEVD-Rh110 fluorescence, uHTS. Apoptotic protease-activating factor 1 (Homo sapiens), O14727. reconstituted apoptosome caspase-3 activity. inhibition, % at 20 µM. actives 0.71% (n = 330,000). AID 489030, 2010; active = inhibition of at least 40% at 20 µM;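 note: plate controls were DMSO wells for no effect and DEVD-CHO caspase inhibitor wells for full effect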
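Material: cell-free apoptosome with Apaf-1, procaspase-3 and caspase-9; Buffer or medium: Hepes pH 7.5 with detergent and BSA; Reagent: cytochrome c trigger plus (Z-DEVD)2-Rh110 caspase-3 substrate; Times: compound with Apaf-1, dATP, procaspase-3 30 min, then 50 min reaction, room temperature; Technique: Rh110 fluorescence intensity.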
PAFAH2 FP conf: PAFAH2 enzyme inhibitors, confirmation, biochemical, fluorescence polarization, human. shares compounds with PAFAH2 inh. recombinant PAFAH2, FP-rhodamine activity probe. inhibition, % at 3.39 µM. actives 65% (n = 2,300). AID 493030, 2011;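 active = mean inhibition over three repeats above a set limit taken from the earlier primary screen, cut at about 30% in these data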;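 note: inhibitor blocks binding of rhodamine activity probe so polarization falls; 0% = enzyme with DMSO and 100% = wells lacking PAFAH2 protein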
Active calls of the source: *; / = not tested or not shown.

SMILES	PAFAH2 inh	PAFAH1B3 FP inh	PAFAH1B2 inh	TDP2 absorb	Apaf1 inhib	PAFAH2 FP conf
O=C(Oc1ccc(-c2csnn2)cc1)C1CC1	75*	7	6	3	-9	76*
COc1ccccc1CNC(=O)COC(=O)c1ccc(Cl)c(N)c1	33*	1	-1	-7	-2	35*
COc1ccc(Cn2cc(CN3[C@@H](c4ccccc4)COc4cc(Br)ccc4S3(=O)=O)nn2)cc1	/	/	/	-4	/	/
COc1ccc(-c2c[nH]c(=O)[nH]c2=O)cc1OC	-3	1	-1	-1	8	/
CC(c1c[nH]c2ccccc12)c1cn(C)c2ccccc12 (stereo unspecified)	/	/	/	5	/	/
Cc1ccc(C(=O)OCC(=O)Nc2ncc(Cl)cc2Cl)cc1NC(=O)c1ccco1	42*	9	1	4	-3	41*
CC1CCc2sc(C(=O)OCC(=O)NCc3ccccc3)cc2C1 (stereo unspecified)	38*	8	3	-1	9	40*
CCN1CCN(c2ccc(S(=O)(=O)N3CCCCC3)cc2NC(=O)/C=C/c2ccc([N+](=O)[O-])cc2)CC1	6	2	-4	10	36	/
Cc1ccc(NC(=O)NNS(=O)(=O)c2ccc(Br)cc2)cc1	3	-3	8	4	3	/
COc1ccccc1NS(=O)(=O)c1cc(N)ccc1N1CCCC1	5	16	6	1	23	/
CC(=O)Nc1ccc(C(=O)OCC(=O)NCCC2=CCCCC2)cc1	66*	6	-2	0	12	61*
COc1ccc(C(=O)OCC(=O)Nc2ccc3c(c2)OCCO3)c(OC)c1	55*	3	4	4	-5	50*
COC(=O)C1CN(CCc2ccccc2)CCS(=O)(=O)N1Cc1ccccc1F (stereo unspecified)	/	/	/	-11	/	/
S=C(Nc1ccccc1Cl)OCCN1CCCC12CCC(c1ccccc1)CC2 (stereo unspecified)	/	/	/	5	/	/
COc1ccc(OCCNC(=O)c2cccc(Oc3ccc(C(F)(F)F)cc3[N+](=O)[O-])c2)cc1	3	-4	2	-5	5	/
Cc1nn(Cc2ccccc2)c(Cl)c1C(=O)OCc1nnc(-c2ccccc2)o1	32*	6	3	-13	23	23
O=C(COC(=O)c1ccccc1F)NC1CC1	30*	7	5	2	-9	28
COC(=O)[C@]12C[C@H](CC(=O)N3CCN(C(=O)C4CC4)CC3)C(=O)N(Cc3ccc(Cl)cc3Cl)C1=C[C@H](C1CCCC1)O[C@@H]2C	/	/	/	-6	/	/
COc1ccc(-c2nnc(SCC(=O)NN=C(C)c3cccc4ccccc34)n2-c2ccccc2)cc1	/	/	/	-4	/	/
C[C@@H](CO)N(Cc1cn(Cc2ccccc2)nn1)S(=O)(=O)c1ccccc1Br	/	/	/	3	/	/
O=C(COC(=O)c1ccc2c(c1)OCO2)Nc1ccccc1OC(F)F	47*	5	3	-11	-1	46*
NC(=O)COC(=O)c1ccccc1SCC(=O)NC1CCCCCCC1	39*	-4	7	-3	8	37*
CC1CC1C(=O)OCC(=O)NCc1ccc(Cl)cc1 (stereo unspecified)	46*	1	6	6	9	23
COc1cccc(C(=O)OCC(=O)c2ccc(Br)s2)c1OC	62*	4	-2	1	19	52*
O=C(O)CN1C(=O)/C(=C\c2ccccc2OCc2ccccc2)SC1=S	/	/	/	2	/	/
SMILES	PAFAH2 inh	PAFAH1B3 FP inh	PAFAH1B2 inh	TDP2 absorb	Apaf1 inhib	PAFAH2 FP conf
CC1(C)Oc2ccc(C(=O)N3CCCC3)cc2NC1=O	/	/	/	3	/	/
O=C(CN1C(=O)C2CC=CCC2C1=O)Nc1nnc(SCc2c(Cl)cccc2Cl)s1 (stereo unspecified)	78*	0	9	-5	12	74*
CC1CCCC(NC(=O)COC(=O)c2cc3ccccc3oc2=O)C1C (stereo unspecified)	37*	10	12	-10	8	21
O=C(OCC(=O)c1ccc(Cl)s1)c1ccc(CO)cc1	61*	5	5	-11	6	51*
CC(NC(=O)COC(=O)C1CCCCC1)c1ccccc1 (stereo unspecified)	36*	9	8	8	2	22
N#Cc1ccc(NC(=O)COC(=O)c2cccnc2Cl)cc1	43*	0	6	2	-2	36*
O=C(Cn1[nH]c(=O)c2ccccc2c1=O)NCCN1C(=O)S/C(=C\c2ccccc2)C1=O	31*	4	2	6	12	4
CNc1ccccc1/C(O)=C(\C#N)C(=O)NCc1cccc2ccccc12	/	/	/	-4	/	/
O=C(COC(=O)c1cccc(-n2cnnn2)c1)Nc1c(Cl)cccc1C(F)(F)F	42*	-2	3	-24	8	22
O=[N+]([O-])c1ccc(CN2CCCCCC2)s1	32*	5	5	14	-5	11
Fc1ccc2nc(Nc3nc4cc5c(cc4s3)OCCO5)sc2c1	-15	8	4	-3	5	/
CCc1nnc(NC(=O)CSc2nnc(-c3ccccc3NC(=O)c3ccccc3)o2)s1	34*	3	4	11	-9	-3
CC1(c2nnnn2Cc2ccccc2)CSCC(=O)N1Cc1cccs1 (stereo unspecified)	/	/	/	-5	/	/
COc1ccc(/C=C/C(=O)OCC(=O)NCC2CCCO2)cc1 (stereo unspecified)	37*	7	4	-5	-10	30*
Cc1ccc(NS(=O)(=O)c2cc(Br)cnc2N)c(Cl)c1	4	11	1	17	4	/
CSc1ccc(/C=C/C(=O)OCC(=O)NC2CCCC2)cc1	/	/	/	2	/	/
NC(=O)C1CCN(c2nc(-c3ccc(OCc4ccccc4)cc3)cs2)CC1	/	/	/	-14	/	/
COc1cccc(C(=O)N[C@H](C(=O)N2CCC[C@H]2C(=O)NCc2ccccc2)C2CCCCC2)c1	/	/	/	-7	/	/
O=c1oc(-c2cccs2)nc2sc3c(c12)CCCCC3	17	13	10	-12	-1	/
Cc1ccc(Cn2cc(CN3[C@@H](Cc4ccccc4)COc4cc(Br)ccc4S3(=O)=O)nn2)cc1	/	/	/	-4	/	/

Bioassay records from PubChem.
